In ChEMBL document CHEMBL4811269, “Design, synthesis and antibacterial evaluation of novel C-11, C-9 or C-2'-substituted 3-O-descladinosyl-3-ketoclarithromycin derivatives” (Bioorg Med Chem Lett, 2021):
Converted amounts (≈) assume the structure as drawn.

Tests used:
Staphylococcus aureus [1] = test: Antibacterial activity against erythromycin-susceptible Staphylococcus aureus ATCC 25923 by broth microdilution method; format: functional
In short: (§1)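 MIC determined by standard broth microdilution per NCCLS recommendations, read as minimal inhibitory concentration in µg/mL. Standard ATCC strains tested alongside the other panel strains, with clarithromycin and azithromycin as reference agents.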

Streptococcus pneumoniae [2] = test: Antibacterial activity against erythromycin-resistant Streptococcus pneumoniae B1 by broth microdilution method; format: functional
In short: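 MIC by standard NCCLS broth microdilution, reported in µg/mL. The strain expresses the ermB gene. Clarithromycin and azithromycin were run alongside as references.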

Staphylococcus aureus [3] = test: Antibacterial activity against methicillin-resistant Staphylococcus aureus ATCC 43300 by broth microdilution method; format: functional
In short: (§2)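 MIC by standard NCCLS broth microdilution against resistant S. aureus strains, reported in µg/mL. Clarithromycin and azithromycin were run alongside as references.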

Staphylococcus aureus [4] = test: Antibacterial activity against penicillin-resistant Staphylococcus aureus ATCC 31007 by broth microdilution method; format: functional; in short: as §2
Bacillus subtilis = test: Antibacterial activity against penicillin-susceptible Bacillus subtilis ATCC9372 by broth microdilution method; format: functional; in short: as §1
Streptococcus pneumoniae [5] = test: Antibacterial activity against erythromycin-resistant Streptococcus pneumoniae AB11 by broth microdilution method; format: functional
In short: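 MIC by standard NCCLS broth microdilution, reported in µg/mL. The strain expresses the ermB and mefA genes. Clarithromycin and azithromycin were run alongside as references.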

Streptococcus pyogenes = test: Antibacterial activity against erythromycin-resistant Streptococcus pyogenes R1 by broth microdilution method; format: functional
In short: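 MIC by standard NCCLS broth microdilution, reported in µg/mL. The strain is a clinically isolated erythromycin-resistant strain. Clarithromycin and azithromycin were run alongside as references.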

[6] = Chemical stability of the compound in pH 7.4 phosphate solution after 24 hrs by HPLC analysis; format: physicochemical; conditions: buffer, pH 7.4, 24 h
In short: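 Compound held in phosphate solution (pH = 7.4) at 25 °C and monitored by HPLC over 24 h. Stability judged from change in peak area.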

Pseudomonas aeruginosa = test: Antibacterial activity against penicillin-susceptible Pseudomonas aeruginosa ATCC 27853 by broth microdilution method; format: functional; in short: as §1

CO[C@]1(C)C[C@@H](C)[C@H](OC(=O)c2ccc(C)cc2)[C@H](C)CN(C)CCOC(=O)[C@H](C)C(=O)[C@H](C)[C@H]1O[C@@H]1O[C@H](C)C[C@H](N(C)C)[C@H]1OC(=O)c1ccc(C)cc1
MIC (Staphylococcus aureus [1]): 128 µg/mL (≈ 164 µM)
MIC (Streptococcus pneumoniae [2]): > 256 µg/mL
MIC (Staphylococcus aureus [3]): > 256 µg/mL
MIC (Staphylococcus aureus [4]): > 256 µg/mL
MIC (Bacillus subtilis): > 128 µg/mL
MIC (Streptococcus pneumoniae [5]): > 256 µg/mL
MIC (Streptococcus pyogenes): > 256 µg/mL
Stabilty [6]: Stable
MIC (Pseudomonas aeruginosa): > 128 µg/mL

CO[C@]1(C)C[C@@H](C)[C@H](OC(=O)c2ccc(Cl)cc2)[C@H](C)CN(C)CCOC(=O)[C@H](C)C(=O)[C@H](C)[C@H]1O[C@@H]1O[C@H](C)C[C@H](N(C)C)[C@H]1OC(=O)c1ccc(Cl)cc1
MIC (Staphylococcus aureus [1]): 128 µg/mL (≈ 156 µM)
MIC (Streptococcus pneumoniae [2]): 128 µg/mL (≈ 156 µM)
MIC (Staphylococcus aureus [3]): > 256 µg/mL
MIC (Staphylococcus aureus [4]): > 256 µg/mL
MIC (Bacillus subtilis): > 128 µg/mL
MIC (Streptococcus pneumoniae [5]): > 256 µg/mL
MIC (Streptococcus pyogenes): > 256 µg/mL
Stabilty [6]: Stable
MIC (Pseudomonas aeruginosa): > 128 µg/mL
